Screening results as filed in PubChem.
V-ATPase pHluor = regulators of yeast V-ATPase proton pumping, primary screen, pHLuorin cytosolic pH fluorescence; response, % at 10 µM; 350,000 tested, 0.37% active; S. cerevisiae; in the data active = response mostly above about 7.3%, no sharp cut-off; inactive = mostly below about 5.4%; note: actives read high
GAA850 FXN act = FXN promoter activators, primary screen, cell-based, luciferase luminescence, HEK293 lucGAA850; HEK293 lucGAA850 FXN promoter luciferase reporter, 24 h; percent of 10 µM SAHA response; activation, % at 6 µM; 360,000 tested, 0.56% active; AID 540364, 2011;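 active = activation above the average of all compounds screened plus 3 SD, cutoff fixed separately per campaign, cut at about 7.5% in these data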;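 note: 0% = DMSO wells and 100% = 10 µM SAHA wells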
HIV Env fusion = inhibitors of HIV-1 Env-driven cell-cell fusion, primary screen, HeLa-JRFL effector, CEM21 target cells, luciferase; inhibition, % at 12.3 µM; 360,000 tested, 1.1% active; AID 651610, 2012;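 active = mean replicate inhibition score of at least 50 and every replicate individually at or above 50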;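 note: 0% = plate neutral controls and 100% = maraviroc near 300 nM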
NR2E3 ag-1 = inhibitors of NR2E3-RetCOR corepressor binding, primary screen, NR2E3 agonist project, biochemical, TR-FRET, GST-NR2E3, biotin-RetCOR; 1536-well; 320,000 tested, 0.12% active; Photoreceptor-specific nuclear receptor (Homo sapiens), Q9Y5X4; inhibition of corepressor binding, % at 4.78 µM;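 active = percent inhibition above the cutoff of mean plus 3 SD of all tested compounds, set per screening campaign, cut at about 20% in these data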;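 note: 0% = DMSO wells and 100% = biotin wells as full block of FRET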
Target sequence (Q9Y5X4 whole entry, looked up): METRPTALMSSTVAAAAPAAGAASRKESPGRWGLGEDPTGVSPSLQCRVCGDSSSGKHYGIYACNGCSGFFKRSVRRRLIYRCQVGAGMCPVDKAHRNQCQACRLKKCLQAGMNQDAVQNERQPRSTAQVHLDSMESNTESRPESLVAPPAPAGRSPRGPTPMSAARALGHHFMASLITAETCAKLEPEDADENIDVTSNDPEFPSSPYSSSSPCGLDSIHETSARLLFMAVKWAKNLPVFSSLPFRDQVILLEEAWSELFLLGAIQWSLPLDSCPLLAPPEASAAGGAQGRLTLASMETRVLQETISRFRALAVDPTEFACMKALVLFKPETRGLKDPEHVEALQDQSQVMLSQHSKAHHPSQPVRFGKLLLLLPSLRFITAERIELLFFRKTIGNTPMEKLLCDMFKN
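Material – GST-tagged NR2E3 plus biotinylated RetCOR corepressor · Quantity – NR2E3 fusion 1.35 nM · Times – 5 h incubation at 4 °C · Medium – pH 7.5 Tris-based buffer · Technique – TR-FRET, Eu(K)-anti-GST donor, streptavidin-D2 acceptor, ex 340, em 617/671 nm · Benchmarks – high control biotin, low control 0.6% DMSO · Format – 1536-well plates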
NR2E3 ag-2 = NR2E3 agonists in two-hybrid cells, primary screen, cell-based, luminescence, CHO-S, Gal4-NCOR/VP16-NR2E3; Photoreceptor-specific nuclear receptor (Homo sapiens), Q9Y5X4; AID 602229, 2012; inhibition of corepressor binding, % at 3.98 µM; luciferase; 360,000 tested, 0.35% active;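 active = inhibition above the mean of all tested compounds plus 3 SD, cut at about 70% in these data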;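 note: 0% = DMSO with NR2E3 transfected cells and 100% = cells lacking NR2E3 construct; higher means lower luciferase signal from less NR2E3 corepressor binding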
GalR3 antag = GalR3 antagonists in HEK293 cells, primary screen, cell-based, fluorescence readout; Galanin receptor type 3 (Homo sapiens), O60755; HEK293 GalR3-CNG cAMP membrane potential fluorescence; galR3 body fused to GalR1 C-terminus; inhibition, % at 3 µM; 360,000 tested, 0.44% active; AID 651719, 2012;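 active = inhibition above the screen-wide average plus 3 SD, cut at about 13% in these data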;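 note: forskolin and galanin both at EC90 stimulate the cells; cAMP rise reported by CNG channel membrane potential dye signal; 0% = forskolin plus galanin with DMSO and 100% = forskolin alone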
Target sequence (O60755 1-299 limits assumed): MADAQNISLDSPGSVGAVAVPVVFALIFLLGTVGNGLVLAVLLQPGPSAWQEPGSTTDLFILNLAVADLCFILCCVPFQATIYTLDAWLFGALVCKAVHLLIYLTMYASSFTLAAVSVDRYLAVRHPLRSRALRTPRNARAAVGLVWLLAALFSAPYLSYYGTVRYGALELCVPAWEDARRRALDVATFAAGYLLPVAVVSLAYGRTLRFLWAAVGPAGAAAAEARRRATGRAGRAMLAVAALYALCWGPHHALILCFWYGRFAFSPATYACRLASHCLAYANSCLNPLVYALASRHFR
GAA30 counter = GAA30 FXN promoter activators, confirmation, counter-screen for GAA850 frataxin promoter activator project, cell-based, luminescence, HEK293, lucGAA30, triplicate | shares compounds with GAA850 FXN act | HEK293 lucGAA30 FXN promoter luciferase, 24 h; DMSO = 0%, 5 µM ipriflavone = 100% | activation, % at 6 µM | 1,900 tested, 66% active;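 active = mean activation above the mean of solvent-only control wells plus 3 SD, cut at about 22% in these data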;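 note: counterscreen of GAA850 promoter hits where activity marks nonselective or luminescence artifacts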
GAA850 confirm = FXN GAA850 promoter activators in reporter cells, confirmation, cell-based, luminescence, HEK293 lucGAA850, triplicate. HEK293 lucGAA850 FXN promoter luciferase reporter, 24 h; 100% = activation by SAHA. AID 588351, 2011. 1,900 tested, 86% active. shares compounds with GAA850 FXN act. activation, % at 6 µM;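 active = mean activation above a set limit taken from the primary screen, cut at about 8% in these data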;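 note: 0% = DMSO wells and 100% = 10 µM SAHA wells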
The depositor's hits bear a star; i = inactive; . = no result given; [ ] = dose if it differs, or a comment. Shown are actives, neighbours in structure and some others; about 2.2% of the full set was active somewhere.

SMILES	V-ATPase pHluor	GAA850 FXN act	HIV Env fusion	NR2E3 ag-1	NR2E3 ag-2	GalR3 antag	GAA30 counter	GAA850 confirm
O=C(N/N=C/C(Br)=C/c1ccccc1)c1ccccc1F	-4.6	8.5*	-84.5	-6.5	-76.8	-7.9	109.8*	42.2*
O=C(Cn1cc(CN2C(=O)COC[C@H]2c2ccccc2)nn1)Nc1nccs1	.	.	-20.9[16.7 µM]	.	.	.	.	.
C[C@H](CO)N1C[C@H](C)[C@H](CN(C)Cc2ccc(C(F)(F)F)cc2)Oc2ccc(NS(=O)(=O)c3cn(C)cn3)cc2CC1=O	.	.	13.9[16.7 µM]	.	.	.	.	.
O=c1oc2cc(O)ccc2s1	1.3	9.6*	-81.8	5.9	-1.6	-3.5	-3.6	15.6*
COc1cccc(C(=O)Oc2c(CN3CCOCC3)cc(Cl)c3cccnc23)c1	-1.7	8.2*	-4.2	-1.8	11.8	-4.0	16.1	8.3*
CSc1nc(N)nc(SC2C=CCCC2)c1C#N (stereo not given)	2.2	12.6*	.	-3.1	-113.6	-4.2	40.5*	21.6*
C[C@@H]1CN([C@H](C)CO)C(=O)c2ccccc2-c2ccccc2CO[C@H]1CN(C)C(=O)c1ccc(F)cc1	.	.	7.8[16.7 µM]	.	.	.	.	.
COc1ccccc1NC(=O)N(Cc1ccccc1)c1ccccn1	-0.3	9.7*	.	-4.8	-22.7	3.0	37.9*	19.5*
CCOC(=O)/C(=N\Nc1ccc(OC)cc1)c1csc(Nc2ccccc2)n1	-2.2	11.3*	.	4.1	-27.6	-7.6	37.7*	25.4*
CCOC(=O)c1c(C)nc2c3ccccc3ccn12	6.5	8.1*	i	-4.7	-134.2	-2.0	118.4*	43.5*
COc1ccc(C(=O)/C=C/Nc2cccc(C)n2)cc1OC	14.9	11.2*	.	0.6	-148.8	-5.6	117.4*	46.0*
CN(Cc1ccco1)C(=O)c1cccc(S(=O)(=O)N2CCN(Cc3ccccc3)CC2)c1	-1.7	1.3	-14.5	.	-5.8	4.6	.	.
c1ccc(COc2ccc(OCCCCN3CCCC3)cc2)cc1	-1.1	7.6*	-65.4	-2.2	-84.6	-2.0	83.3*	32.7*
C[C@@H]1CCCCO[C@@H](CN(C)C(=O)Nc2ccccc2)[C@H](C)CN([C@@H](C)CO)C(=O)c2cc(N(C)C)ccc2O1	.	.	-59.4[16.7 µM]	.	.	.	.	.
CCCCNc1nc(N)nc(-c2cc(Cl)ccc2O)n1	-5.1	14.0*	-213.1	2.9	-71.1	-1.6	132.8*	73.0*
COc1ccc(-c2nc(CSCC(=O)NCc3ccco3)c(C)o2)cc1	-1.2	-9.1	.	1.8	51.7	.	.	.
COc1cccc(C(=O)NN2C(=S)N(c3ccccc3)C(=O)C2CC(N)=O)c1 (stereo not given)	0.4	7.8*	-31.0	5.3	-101.5	-4.2	107.1*	28.8*
N#Cc1c(F)cccc1NCc1cccnc1	0.7	0.7	-1.4	-3.8	-46.3	-9.7	.	.
CN(C)CCCNC(=O)C[C@H]1CC[C@H]2[C@H](COc3ccc(NC(=O)c4ccc5c(c4)OCO5)cc3C(=O)N2C)O1	.	.	11.6[16.7 µM]	.	.	.	.	.
CO[C@@H]1CN(C)C(=O)c2ccc(NC(=O)c3ccccc3)cc2OC[C@H](C)N(CC2CC2)C[C@@H]1C	.	.	4.2[16.7 µM]	.	.	.	.	.
c1ccc(CSc2nc3ccccc3[nH]2)cc1	-1.9	7.9*	-263.5	4.3	-76.0	-1.6	91.2*	29.2*
C[C@H]1CN([C@@H](C)CO)C(=O)c2cc(NC(=O)c3ccncc3)ccc2O[C@@H]1CN(C)S(=O)(=O)c1ccc(F)cc1	.	.	-8.4[16.7 µM]	.	.	.	.	.
CCOC(=O)CNC(=S)N(Cc1cccs1)C1CCCC1	-1.6	0.2	14.7	1.8	-12.3	-0.5	.	.
O=C1O[C@H](c2ccccc2)[C@H](c2ccccc2)N2[C@H]1[C@@H](C(=O)Nc1nc3ccccc3s1)[C@]1(C(=O)Nc3ccc(C#CCCO)cc31)[C@H]2c1ccc(OCCO)cc1	.	.	-10.0[16.7 µM]	.	.	.	.	.
CCNC(=O)C[C@@H]1CC[C@H]2[C@@H](COc3ccc(NC(=O)c4cccs4)cc3C(=O)N2C)O1	.	.	6.2[16.7 µM]	.	.	.	.	.
SMILES	V-ATPase pHluor	GAA850 FXN act	HIV Env fusion	NR2E3 ag-1	NR2E3 ag-2	GalR3 antag	GAA30 counter	GAA850 confirm
C[C@H]1CN([C@@H](C)CO)C(=O)c2cc(C#CC(C)(C)O)cnc2O[C@H]1CN(C)C(=O)C1CCC1	.	.	-2.2[16.7 µM]	.	.	.	.	.
Cc1nc(N=C(N)N)nc2ccccc12	0.2	2.2	15.9	6.2	15.0	-4.8	.	.
COc1ccc(-c2csc(-c3ccc(C(=O)O)cc3)n2)cc1	-8.1	9.8*	-18.5	1.7	-109.8	-4.4	84.7*	36.5*
Cc1cc(C)n(-c2nc3ccccc3nc2Nc2ccc3c(c2)OCO3)n1	-1.2	3.5	-12.4	2.5	-3.5	0.0	.	.
Cc1noc(C)c1NC(=O)Nc1cccc2c1O[C@@H](CN(C)S(=O)(=O)c1ccccc1)[C@H](C)CN([C@@H](C)CO)C2=O	.	.	2.9[16.7 µM]	.	.	.	.	.
CC(C)CN1CCN(C(=O)COC(=O)c2ccc(S(C)(=O)=O)c([N+](=O)[O-])c2)CC1	.	9.7*	33.0	.	-13.4	-3.8	70.2*	14.9*
O=C(NCC1CCCO1)c1cc(-c2ccc(F)cc2)no1 (stereo not given)	3.6	11.2*	-59.4	3.4	-63.6	4.1	84.8*	31.3*
CCN(CC(=O)NCCCN1CCOCC1)S(=O)(=O)c1ccc(Cl)cc1	2.2	-1.4	-7.8	1.4	-23.7	-1.8	.	.
C(=C\c1nc(-c2cccnc2)no1)/c1ccccc1	-2.5	8.7*	-76.9	-1.2	-146.2	-0.6	123.9*	42.6*
C=C[C@@]1(C)CC(=O)[C@]2(O)[C@@]3(C)[C@@H](O)CCC(C)(C)[C@@H]3[C@H](OC(C)=O)[C@H](O)[C@@]2(C)O1	-0.1	12.3*	.	-2.0	20.9	-22.4	7.4	13.7*
C/C(=N\NC(=O)COc1ccc(C(C)(C)C)cc1)c1ccc(-n2ccnc2)cc1	0.3	8.5*	-53.8	-1.9	-15.7	1.2	94.5*	21.6*
CCOC(=O)/C(=N\Nc1ccc(Cl)cc1)c1csc(Nc2ccccc2)n1	0.0	8.0*	-46.6	0.8	-23.0	0.6	33.7*	24.1*
CCC(=O)c1ccc(OCc2ccccc2)c(OC)c1	1.9	7.8*	.	-0.6	-89.3	-5.3	100.7*	38.5*
